Experimental data reported in paper PMC8317634 (Journal of the Endocrine Society, 2021).

Key:
[1] = tested on: individuals with obesity and hypertension; test: 8 weeks treatment, fasting plasma before and after; format: in vivo, human; settings: amlodipine 10 mg once a day, n = 7, control group
How it was run: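 Multicentre, randomized, double-blinded study in adults with hypertension and obesity. Participants received amlodipine 10 mg once daily (n = 7) or sacubitril/valsartan 194 mg/206 mg once daily (n = 7) for 8 weeks. Plasma was sampled after an overnight fast before and after treatment. Glucagon was measured by validated 2-site enzyme immunoassay and L-amino acids by a commercial kit.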

recombinant NEP = test: ANP degradation by recombinant NEP; format: biochemical; settings: MALDI-TOF
[2] = tested on: GLP-1R^–/– mice and GLP-1R^+/+ mice; format: in vivo; settings: sacubitril at -30 min, AAs 34 mg oral
[3] = used to correct the oral dose; species and source not given; cited from earlier work
female C57BL/6JRj mice [4] = test: Oral amino acid challenge in female mice treated with sacubitril, GRA or Ex9-39; format: in vivo; settings: AAs 34 mg oral
How it was run: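 Female C57BL/6JRj mice (n = 7-10) were fasted 3 h. They were pretreated with GRA vehicle or GRA (100 mg/kg oral) at –180 min, or Ex9-39 (100 µg i.p.) at –15 min. Sacubitril (oral gavage) or PBS/0.7% DMSO was given at –30 min. An amino-acid mixture (34 mg, oral gavage) followed at 0 min. Blood glucose was measured from tail bleeds by handheld glucometer at 0, 10, 15, 30, 60 and 180 min.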

NEP activity = molecular target: T1, NEP activity (Mus musculus, UniProt Q61391); test: Inhibition of NEP activity in mice by oral sacubitril; format: in vivo; settings: sacubitril 0.7 nmol/g BW, oral gavage; data not shown
T1 sequence (Q61391 1-750): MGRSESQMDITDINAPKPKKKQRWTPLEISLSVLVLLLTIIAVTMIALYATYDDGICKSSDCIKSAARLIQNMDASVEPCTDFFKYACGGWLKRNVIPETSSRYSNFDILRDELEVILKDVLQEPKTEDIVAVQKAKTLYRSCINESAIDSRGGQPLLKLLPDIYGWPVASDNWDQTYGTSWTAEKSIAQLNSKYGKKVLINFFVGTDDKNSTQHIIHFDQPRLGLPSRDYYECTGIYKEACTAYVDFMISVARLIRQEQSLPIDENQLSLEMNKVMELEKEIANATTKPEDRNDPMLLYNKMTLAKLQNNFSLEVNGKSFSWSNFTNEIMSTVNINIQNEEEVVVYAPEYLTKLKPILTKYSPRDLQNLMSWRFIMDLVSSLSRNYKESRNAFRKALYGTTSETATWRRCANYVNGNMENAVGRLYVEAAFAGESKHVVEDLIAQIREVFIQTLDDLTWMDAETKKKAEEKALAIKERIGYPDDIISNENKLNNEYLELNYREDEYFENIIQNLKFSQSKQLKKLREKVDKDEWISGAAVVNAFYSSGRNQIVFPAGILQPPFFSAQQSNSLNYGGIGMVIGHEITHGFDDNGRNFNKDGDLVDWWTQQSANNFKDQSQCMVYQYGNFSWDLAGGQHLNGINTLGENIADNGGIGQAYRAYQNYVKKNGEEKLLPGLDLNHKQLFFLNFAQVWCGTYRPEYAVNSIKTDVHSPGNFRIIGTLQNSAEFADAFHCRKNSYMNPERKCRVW

female C57BL/6JRj mice [5] = test: Female mice given water instead of amino acids; format: in vivo; settings: sacubitril coadministered with vehicle, GRA or Ex9-39 vs these alone; n = 3
How it was run: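 Female C57BL/6JRj mice were fasted 3 h with free water. They received GRA (100 mg/kg, oral gavage suspension) or its vehicle at –180 min, or Ex9-39 (100 µg i.p.) at –15 min. Sacubitril (0.7 nmol/g BW, oral gavage; DMSO diluted in PBS) or PBS/0.7% DMSO was given at –30 min, then water at 0 min. Retrobulbar blood was taken at 0–180 min for plasma glucagon by 2-site enzyme immunoassay.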

male C57BL/6JRj mice = test: Oral amino acid challenge in male mice treated with sacubitril; format: in vivo; settings: AA challenge, n = 6
How it was run: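 Male C57BL/6JRj mice (~22 g) were acclimatized for at least 1 week. At –30 min they received sacubitril (0.7 nmol/g BW; DMSO stock diluted in PBS) or vehicle (PBS, 0.7% DMSO) by oral gavage. Amino acids (34 mg, Vamin solution) were gavaged at 0 min. Tail blood was sampled at 0, 10, 15, 30, 60 and 180 min for glucometer glucose and EDTA plasma. Plasma glucagon was measured by two-site enzyme immunoassay; L-amino acids and urea by kits.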

healthy young men = test: Single dose of sacubitril/valsartan; format: in vivo, human; settings: valsartan alone 206 mg; n = 3
How it was run: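 Healthy men meeting the crossover-trial inclusion criteria (n = 3) received valsartan 206 mg 30 min before a solid mixed meal (42 g carbohydrate, 25 g fat, 26 g protein), or the meal alone, on separate occasions. Blood was drawn at –60, –15, 0, 30, 45, 90 and 180 min. Plasma glucagon was measured by validated 2-site enzyme immunoassay, and the postprandial response was expressed as incremental AUC.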

## CCOC(=O)C1=C(COCCN)NC(C)=C(C(=O)OC)C1c1ccccc1Cl (centres unmarked) [amlodipine]
[1]
  plasma concentrations of glucose, glucagon, or AAs, after vs before: no significant changes

## atrial natriuretic peptide [ANP]
Recombinant NEP; positive control, recombinant NEP, Supplementary Fig. 2A and 2B
  degradation of ANP by NEP: NEP cleavage resulted in the formation of a known substrate (m/z 2585)

## CCOC(=O)[C@H](C)C[C@@H](Cc1ccc(-c2ccccc2)cc1)NC(=O)CCC(=O)O [sacubitril]
[2]; mean ± SD, vehicle 255 ± 118, P = .05
  plasma AA iAUC in GLP-1^–/– mice: 376 ± 67
[2]; time point 15 minutes, P = .02
  augmenting effect on AA-stimulated glucagon levels in GLP-1R^+/+ mice: apparent only in littermate controls
[2]; vs vehicle
  glucagon response to AAs in GLP-1R^–/– mice: did not, however, increase the glucagon response to AAs
[2]; vs vehicle, P = .03
  blood glucose concentrations in response to an AA challenge in GLP-1R^–/– mice: increased blood glucose concentrations
[3]
  bioavailability: 60%
Female C57BL/6JRj mice [4]; sacubitril 0.7 nmol/g BW + Ex9-39 100 µg
  plasma concentrations of glucagon, coadministration with Ex9-39 vs Ex9-39 alone: increased plasma concentrations of glucagon more
Female C57BL/6JRj mice [4]; sacubitril 0.7 nmol/g BW oral
  plasma concentrations of amino acids vs vehicle: no effect on plasma concentrations of amino acids
Female C57BL/6JRj mice [4]; sacubitril 0.7 nmol/g BW oral, vs vehicle
  blood glucose concentrations in response to an AA challenge: no significant increase
NEP activity
  inhibition of NEP activity in mice: ~ 60%
Female C57BL/6JRj mice [5]
  plasma concentrations of glucagon, water instead of AAs: increased numerically
Male C57BL/6JRj mice
  blood glucose or plasma concentrations of AAs, male mice: without altering blood glucose or plasma concentrations of AAs
  plasma concentrations of glucagon, male mice: increased plasma concentrations of glucagon
  plasma concentrations of urea, male mice: did not increase plasma concentrations of urea

## CCCCC(=O)N(Cc1ccc(-c2ccccc2-c2nnn[nH]2)cc1)[C@H](C(=O)O)C(C)C [valsartan]
Healthy young men
  effect on postprandial plasma concentrations of glucagon vs control: no effect

## C[C@H](C[C@@H](Cc1ccc(-c2ccccc2)cc1)NC(=O)CCC(=O)O)C(=O)O [sacubitrilat]
Recombinant NEP; sacubitrilat added
  effect on NEP-induced ANP cleavage: prevented by the addition of sacubitrilat
